Assay results from ChEMBL document CHEMBL1155099, “Natural products in parallel synthesis: triazole libraries of nonactic acid” (2008).
Activity calls are given as the source filed them.

Key:
Format in all cases: functional, organism-based
Cryptococcus neoformans = assay: Antifungal activity against Cryptococcus neoformans at 1 mM by almar blue dye reduction assay
Procedure, shortened: (§1)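 Single-point primary screen at 1 mM using Alamar Blue dye reduction as the growth read-out.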

Bacillus subtilis = assay: Antibacterial activity against Bacillus subtilis at 1 mM by almar blue dye reduction assay; procedure, shortened: as §1
Bacillus anthracis = assay: Antibacterial activity against Bacillus anthracis at 1mM by almar blue dye reduction assay
Candida albicans = assay: Antifungal activity against Candida albicans at 1 mM by almar blue dye reduction assay; procedure, shortened: as §1
Saccharomyces cerevisiae = assay: Antifungal activity against Saccharomyces cerevisiae at 1 mM by almar blue dye reduction assay; procedure, shortened: as §1
Pseudomonas aeruginosa = assay: Antibacterial activity against Pseudomonas aeruginosa at 1 mM by almar blue dye reduction assay; procedure, shortened: as §1
Escherichia coli = assay: Antibacterial activity against Escherichia coli at 1 mM by almar blue dye reduction assay; procedure, shortened: as §1
Bacillus cereus = assay: Antibacterial activity against Bacillus cereus at 1 mM by almar blue dye reduction assay; procedure, shortened: as §1
Staphylococcus aureus = assay: Antibacterial activity against Staphylococcus aureus at 1 mM by almar blue dye reduction assay; procedure, shortened: as §1

Measured: Activity

C[C@H](CC1CCC([C@@H](C)C(=O)N2CCN(CC3CCCO3)CC2)O1)n1cc(C#CCOC(=O)OCc2ccccc2)nn1 (single isomer, unassigned)
inactive: all assays above

COc1ccc(C#Cc2cn([C@H](C)C[C@@H]3CC[C@H]([C@@H](C)C(=O)N4CCCC4)O3)nn2)cc1
inactive: all assays above

COCC#Cc1cn([C@H](C)C[C@@H]2CC[C@H]([C@@H](C)C(=O)NC(C)C)O2)nn1
inactive: all assays above

Cc1cccc(NC(=O)NCC#Cc2cn([C@H](C)CC3CCC([C@@H](C)C(=O)N4CCCC4)O3)nn2)c1 (single isomer, unassigned)
inactive: all assays above

COCC#Cc1cn([C@H](C)C[C@@H]2CC[C@H]([C@@H](C)C(=O)N3CCN(CC4CCCO4)CC3)O2)nn1 (some centres not stated)
inactive: all assays above

C[C@H](C[C@@H]1CC[C@H]([C@@H](C)C(=O)N2CCCC2)O1)n1cc(C#CCOc2ccc(C(F)(F)F)cc2)nn1
inactive: all assays above

CCCNC(=O)NCC#Cc1cn([C@H](C)CC2CCC([C@@H](C)C(=O)N(CC)CC)O2)nn1 (single isomer, unassigned)
inactive: all assays above

CC(C)NC(=O)[C@H](C)[C@H]1CC[C@@H](C[C@@H](C)n2cc(C#CCN(C)C)nn2)O1
inactive: all assays above

COc1ccc(OCC#Cc2cn([C@H](C)C[C@@H]3CC[C@H]([C@@H](C)C(=O)NC(C)C)O3)nn2)cc1
inactive: all assays above

CCOC(=O)C#Cc1cn([C@H](C)CC2CCC([C@@H](C)C(=O)N3CCCC3)O2)nn1 (single isomer, unassigned)
inactive: all assays above

CCN(CC)C(=O)[C@H](C)[C@H]1CC[C@@H](C[C@@H](C)n2cc(C#CCOc3ccc(C(F)(F)F)cc3)nn2)O1
inactive: all assays above

CCCNC(=O)NCC#Cc1cn([C@H](C)CC2CCC([C@@H](C)C(=O)N(C)Cc3ccccc3)O2)nn1 (single isomer, unassigned)
inactive: all assays above

Cc1cccc(NC(=O)OCC#Cc2cn([C@H](C)CC3CCC([C@@H](C)C(=O)N(C)Cc4ccccc4)O3)nn2)c1 (single isomer, unassigned)
inactive: all assays above

C[C@H](C[C@@H]1CC[C@H]([C@@H](C)C(=O)N2CCN(CC3CCCO3)CC2)O1)n1cc(C#CCc2ccccc2)nn1 (some centres not stated)
inactive: all assays above

CCN(CC)C(=O)[C@H](C)C1CCC(C[C@@H](C)n2cc(C#CCNC(=O)OCc3ccccc3)nn2)O1 (single isomer, unassigned)
inactive: all assays above

C[C@H](CC1CCC([C@@H](C)C(=O)N2CCCC2)O1)n1cc(C#CCCCC#N)nn1 (single isomer, unassigned)
inactive: all assays above

CCOC(=O)C#Cc1cn([C@H](C)CC2CCC([C@@H](C)C(=O)N(CC)CC)O2)nn1 (single isomer, unassigned)
inactive: all assays above

CC(C)CC#Cc1cn([C@H](C)C[C@@H]2CC[C@H]([C@@H](C)C(=O)N(C)Cc3ccccc3)O2)nn1
inactive: all assays above

C[C@H](C[C@@H]1CC[C@H]([C@@H](C)C(=O)N2CCCC2)O1)n1cc(C#Cc2ccc(Oc3ccccc3)cc2)nn1
inactive: all assays above

CC(C)NC(=O)[C@H](C)[C@H]1CC[C@@H](C[C@@H](C)n2cc(C#CCOc3ccc(C(F)(F)F)cc3)nn2)O1
inactive: all assays above

C[C@H](C[C@@H]1CC[C@H]([C@@H](C)C(=O)N2CCCC2)O1)n1cc(C#CCN(C)CCc2ccccc2)nn1
inactive: all assays above

COc1ccc(C#Cc2cn([C@H](C)C[C@@H]3CC[C@H]([C@@H](C)C(=O)NC(C)C)O3)nn2)cc1
inactive: all assays above

CCC(=O)OCC#Cc1cn([C@H](C)CC2CCC([C@@H](C)C(=O)NC(C)C)O2)nn1 (single isomer, unassigned)
inactive: all assays above
